Screens (PubChem BioAssay)
Shown are actives, neighbours in structure and some others; about 3.5% of the full set was active somewhere.
PAFAH1B2 FP inh: inhibitors of human PAFAH1B2 | P68402 | recombinant PAFAH1B2, FP-rhodamine activity probe, fluorescence polarization | inhibition, % at 3.39 µM | hit rate 1.2% among 340,000;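 active = inhibition above the mean of all tested compounds plus 3 SD, cut at about 24% in these data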;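 note: 0% = enzyme with DMSO and 100% = wells lacking PAFAH1B2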
Target sequence (P68402 whole entry, looked up): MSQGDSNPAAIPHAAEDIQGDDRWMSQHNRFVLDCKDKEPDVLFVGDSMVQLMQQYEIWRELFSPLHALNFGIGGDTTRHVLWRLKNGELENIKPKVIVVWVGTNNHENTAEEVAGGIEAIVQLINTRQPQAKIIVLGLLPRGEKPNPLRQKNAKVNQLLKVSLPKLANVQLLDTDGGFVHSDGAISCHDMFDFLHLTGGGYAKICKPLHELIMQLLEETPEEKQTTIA
PREPL inhibitor: inhibits the human prolyl oligopeptidase-like enzyme; recombinant PREPL, fluorescence polarization activity-based probe; hit rate 0.68% among 320,000; Q4J6C6; AID 2751; inhibition, % at 5.96 µM; in the data active = inhibition above about 43%;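 note: 0% = enzyme with DMSO and 100% = wells lacking enzyme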
pPAFAH inh: pPAFAH (human) enzyme inhibition. Q13093. recombinant pPAFAH, FP-rhodamine probe fluorescence polarization. inhibition, % at 3.39 µM. hit rate 1.5% among 330,000. AID 463082;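 active = inhibition above the mean inhibition across the screen plus 3 SD, cut at about 25% in these data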;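 note: inhibitors block binding of the rhodamine activity-based probe so polarization drops; 0% = enzyme with DMSO and 100% = wells lacking pPAFAH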
Apaf1 inhib: blocks human Apaf-1 apoptosome activity; inhibition, % at 20 µM; reconstituted apoptosome caspase-3 activity, DEVD-Rh110 fluorescence; O14727; AID 489030; hit rate 0.71% among 330,000; active = inhibition of at least 40% at 20 µM;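 note: plate controls were DMSO wells for no effect and DEVD-CHO caspase inhibitor wells for full effect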
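Material: biochemical Apaf-1 apoptosome reconstitution. Medium: Hepes buffer, pH 7.5. Also added: cytochrome c activation, bis-DEVD rhodamine 110 substrate. Timing: 30 min compound preincubation, 50 min activation, room temperature. Measured by: rhodamine 110 fluorescence at Ex 480/Em 540 nm.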
PAFAH2 inh: inhibitors of human PAFAH2; Q99487; recombinant PAFAH2, FP-rhodamine activity probe, fluorescence polarization; AID 492956; hit rate 0.99% among 340,000; inhibition, % at 3.39 µM;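 active = inhibition above the mean over all tested compounds plus 3 SD, cut at about 30% in these data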;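 note: inhibitors block probe labeling of enzyme so polarization drops; 0% = enzyme with DMSO and 100% = wells lacking PAFAH2 protein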
PAFAH1B3 inh: inhibitors of human PAFAH1B3 | hit rate 0.28% among 340,000 | recombinant PAFAH1B3, FP-rhodamine probe, fluorescence polarization | inhibition, % at 3.39 µM | Q15102;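 active = inhibition above the screen-wide average of all tested compounds plus 3 SD, cut at about 25% in these data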;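 note: 0% = enzyme with DMSO only and 100% = wells lacking PAFAH1B3 protein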
Target sequence (Q15102 whole entry, looked up): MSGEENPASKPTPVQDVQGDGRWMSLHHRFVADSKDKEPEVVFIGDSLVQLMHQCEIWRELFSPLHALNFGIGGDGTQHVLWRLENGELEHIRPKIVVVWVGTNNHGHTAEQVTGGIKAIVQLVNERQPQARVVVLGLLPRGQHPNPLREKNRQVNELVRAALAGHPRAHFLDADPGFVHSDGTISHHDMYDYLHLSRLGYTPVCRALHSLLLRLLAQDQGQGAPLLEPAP
PAFAH2 confirm: PAFAH2 (human) inhibition, confirmed | inhibition, % at 3.39 µM | recombinant PAFAH2, FP-rhodamine activity probe, fluorescence polarization | hit rate 65% among 2,300 | shares compounds with PAFAH2 inh;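 active = mean inhibition over three repeats above a set limit taken from the earlier primary screen, cut at about 30% in these data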;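 note: inhibitor blocks binding of rhodamine activity probe so polarization falls; 0% = enzyme with DMSO and 100% = wells lacking PAFAH2 protein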
* marks the source's active call; other numbers are inactive results.

What do the screens show for `Cc1cc(C)c2[nH]c(C)c(CN3CCCCCC3)c(=O)c2c1`?
PAFAH1B2 FP inh: 7; PREPL inhibitor: 14; pPAFAH inh: -3; Apaf1 inhib: 6; PAFAH2 inh: -6; PAFAH1B3 inh: -5

How did COc1ccc(-c2cc(-c3ccccc3)nc(-c3ccc4c(c3)NC(=O)CO4)c2)cc1 do in these assays?
PAFAH1B2 FP inh: 3; PREPL inhibitor: 13; pPAFAH inh: 3; Apaf1 inhib: 11; PAFAH2 inh: -8; PAFAH1B3 inh: 2

How did CC(CNC(=O)COC(=O)c1ccco1)c1ccccc1 (centres undefined) do in these assays?
PAFAH1B2 FP inh: 0; PREPL inhibitor: 4; pPAFAH inh: 2; Apaf1 inhib: -8; PAFAH2 inh: 57*; PAFAH1B3 inh: 3; PAFAH2 confirm: 48*

Results for CCOC(=O)c1c(CC(C)C)csc1/N=C/C1C(=O)CCCC1=O ?
PAFAH1B2 FP inh: 13; PREPL inhibitor: -7; pPAFAH inh: 6; Apaf1 inhib: 10; PAFAH2 inh: 33*; PAFAH1B3 inh: -2; PAFAH2 confirm: 25

What do the screens show for `Cc1ccnc(NC(=O)/C=C/c2cccs2)c1`?
PAFAH1B2 FP inh: -2; PREPL inhibitor: 6; pPAFAH inh: 1; Apaf1 inhib: 2; PAFAH2 inh: -11; PAFAH1B3 inh: 6

How did CCS(=O)c1ccccc1C(=O)OCC(=O)Nc1ccc2ccccc2c1 (centres undefined) do in these assays?
PAFAH1B2 FP inh: 0; PREPL inhibitor: 12; pPAFAH inh: 8; Apaf1 inhib: 1; PAFAH2 inh: 70*; PAFAH1B3 inh: 11; PAFAH2 confirm: 67*

What do the screens show for `N/C(Cc1ccc([N+](=O)[O-])cc1)=N\OC(=O)c1ccc2ccccc2c1`?
PAFAH1B2 FP inh: 0; PREPL inhibitor: -2; pPAFAH inh: 20; Apaf1 inhib: 18; PAFAH2 inh: 62*; PAFAH1B3 inh: 8; PAFAH2 confirm: 54*

How did Cc1cc(C(=O)OCC(=O)NC2CCCC(C)C2C)c(C)o1 (centres undefined) do in these assays?
PAFAH1B2 FP inh: 5; PREPL inhibitor: 15; pPAFAH inh: 12; Apaf1 inhib: -38; PAFAH2 inh: 82*; PAFAH1B3 inh: 5; PAFAH2 confirm: 67*

What do the screens show for `Cc1ccc(/C=C/C(=O)OCC(=O)NCc2ccccc2)o1`?
PAFAH1B2 FP inh: 1; Apaf1 inhib: 2; PAFAH2 inh: 52*; PAFAH1B3 inh: -6; PAFAH2 confirm: 40*

How did CNc1ccc(C(=O)OCC(=O)NC(=O)NC2CCCC2)cc1[N+](=O)[O-] do in these assays?
PAFAH1B2 FP inh: 4; PREPL inhibitor: 14; pPAFAH inh: 3; Apaf1 inhib: 18; PAFAH2 inh: 41*; PAFAH1B3 inh: -1; PAFAH2 confirm: 18

What do the screens show for `O=c1oc(-c2cccs2)nc2c1cnn2-c1ccccc1`?
PAFAH1B2 FP inh: 3; PREPL inhibitor: 11; pPAFAH inh: 18; Apaf1 inhib: -16; PAFAH2 inh: 66*; PAFAH1B3 inh: 0; PAFAH2 confirm: 54*

What do the screens show for `Cc1cccc(C(=O)OCC(=O)N2CCCC2=O)c1O`?
PAFAH1B2 FP inh: 1; PREPL inhibitor: -3; pPAFAH inh: -3; Apaf1 inhib: 13; PAFAH2 inh: 38*; PAFAH1B3 inh: 4; PAFAH2 confirm: 22

How did O=C(CCC1CCCC1)NNC(=O)COc1ccc(Br)cc1 do in these assays?
PAFAH1B2 FP inh: 19; PREPL inhibitor: 0; pPAFAH inh: 5; Apaf1 inhib: 2; PAFAH2 inh: 35*; PAFAH1B3 inh: 11; PAFAH2 confirm: 23

How did CC(C)n1nc(C(=O)Nc2nnc(SCc3c(Cl)cccc3Cl)s2)c2ccccc2c1=O do in these assays?
PAFAH1B2 FP inh: -1; PREPL inhibitor: 12; pPAFAH inh: 1; Apaf1 inhib: 18; PAFAH2 inh: 40*; PAFAH1B3 inh: -7; PAFAH2 confirm: 66*

Results for O=C(O)c1ccccc1C(=O)c1cccc2c(Br)cccc12 ?
PAFAH1B2 FP inh: 5; PAFAH2 inh: 2; PAFAH1B3 inh: 3

How did NS(=O)(=O)c1cccc(NC(=O)COC(=O)c2ccccc2SCC(=O)N2CCCC2)c1 do in these assays?
PAFAH1B2 FP inh: 1; PREPL inhibitor: -6; pPAFAH inh: 3; Apaf1 inhib: -3; PAFAH2 inh: 40*; PAFAH1B3 inh: 17; PAFAH2 confirm: 36*

What do the screens show for `O=C(COC(=O)c1ccco1)NC(c1ccccc1)c1ccccc1`?
PAFAH1B2 FP inh: 3; PREPL inhibitor: 15; pPAFAH inh: 2; Apaf1 inhib: 10; PAFAH2 inh: 17; PAFAH1B3 inh: 7

Results for CC1(C)COCN1C(=O)c1ccc(Cl)c(Cl)c1 ?
PAFAH1B2 FP inh: 6; PREPL inhibitor: 6; pPAFAH inh: 4; Apaf1 inhib: -1; PAFAH2 inh: 0; PAFAH1B3 inh: 12

What do the screens show for `COc1cc([N+](=O)[O-])ccc1NC(=S)NNC(=O)c1ccc2c(c1)OCO2`?
PAFAH1B2 FP inh: 9; PREPL inhibitor: 16; pPAFAH inh: 19; Apaf1 inhib: 4; PAFAH2 inh: 3; PAFAH1B3 inh: 12

Results for CC(C)(C)OC(=O)n1cc(C(=O)c2ccccc2O)cn1 ?
PAFAH1B2 FP inh: 0; PREPL inhibitor: -11; pPAFAH inh: 0; Apaf1 inhib: 8; PAFAH2 inh: 84*; PAFAH1B3 inh: 8; PAFAH2 confirm: 69*

How did C=CCNC(=O)c1onc(CSc2cc(C)cc(C)c2)c1C(=O)O do in these assays?
PAFAH1B2 FP inh: 6; PREPL inhibitor: 8; pPAFAH inh: 0; Apaf1 inhib: 3; PAFAH2 inh: 38*; PAFAH1B3 inh: 5; PAFAH2 confirm: 23

Results for O=C(COC(=O)CCCN1C(=O)c2cccc3cccc(c23)C1=O)Nc1ccc(Cl)cc1 ?
PAFAH1B2 FP inh: 0; PREPL inhibitor: -31; pPAFAH inh: 6; Apaf1 inhib: 14; PAFAH2 inh: 48*; PAFAH1B3 inh: -13; PAFAH2 confirm: 29

Results for O=C1/C(=C\c2ccccn2)SC(=S)N1Nc1ncc(C(F)(F)F)cc1Cl ?
PAFAH1B2 FP inh: 10; PREPL inhibitor: 9; pPAFAH inh: -5; Apaf1 inhib: 25; PAFAH2 inh: 34*; PAFAH1B3 inh: 12; PAFAH2 confirm: 26

Results for Cc1ccccc1S(=O)(=O)Cc1ccc(C(=O)NCCCN2CCCC(C)C2)o1 (centres undefined) ?
PAFAH1B2 FP inh: 2; PREPL inhibitor: -20; pPAFAH inh: -2; Apaf1 inhib: 10; PAFAH2 inh: 3; PAFAH1B3 inh: 13

How did O=c1ncn(C2CCCCC2)c(=O)[nH]1 do in these assays?
PAFAH1B2 FP inh: -1; PAFAH2 inh: 3; PAFAH1B3 inh: 3

How did Cn1ncc([N+](=O)[O-])c1C(=O)Nc1ccc(C2CCCCC2)cc1 do in these assays?
PAFAH1B2 FP inh: -1; PREPL inhibitor: -3; pPAFAH inh: 8; Apaf1 inhib: 20; PAFAH2 inh: 1; PAFAH1B3 inh: -3
